# Assay outcomes from PubChem.
# Myeloid diff MLP: induction of myeloid progenitor differentiation, primary screen, cell-based, flow cytometry, MLPCN library; ER-HoxA9 myeloid progenitors, lysozyme-GFP differentiation; 1% of 360,000 active; calls only at 10 µM;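 active means normalized GFP-positive differentiation at or above the plate's own cutoff, the solvent-only control mean plus 3 SD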;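 further: cells exposed to compound for four days before flow analysis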
# NR2E3 ag-1: NR2E3 agonists in two-hybrid cells, primary screen, cell-based, luminescence, CHO-S, Gal4-NCOR/VP16-NR2E3; Photoreceptor-specific nuclear receptor (Homo sapiens), Q9Y5X4; luciferase; inhibition of corepressor binding, % at 3.98 µM; 0.35% of 360,000 active; AID 602229, 2012;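 active means inhibition above the mean of all tested compounds plus 3 SD, cut at about 70% in these data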;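 further: 0% = DMSO with NR2E3 transfected cells and 100% = cells lacking NR2E3 construct; higher means lower luciferase signal from less NR2E3 corepressor binding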
# Target sequence (Q9Y5X4 whole entry, looked up, the tested form may be a part): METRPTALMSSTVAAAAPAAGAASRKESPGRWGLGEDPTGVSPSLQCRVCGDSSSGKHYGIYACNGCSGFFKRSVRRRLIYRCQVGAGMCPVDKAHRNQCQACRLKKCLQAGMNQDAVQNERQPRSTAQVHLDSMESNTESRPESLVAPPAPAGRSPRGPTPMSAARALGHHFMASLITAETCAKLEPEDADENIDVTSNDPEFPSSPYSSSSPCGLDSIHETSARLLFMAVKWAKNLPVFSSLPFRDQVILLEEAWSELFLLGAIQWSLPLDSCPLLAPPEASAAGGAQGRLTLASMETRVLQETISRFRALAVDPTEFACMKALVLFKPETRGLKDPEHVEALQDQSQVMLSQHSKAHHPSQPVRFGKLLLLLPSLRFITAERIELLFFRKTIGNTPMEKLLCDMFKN
# NR2E3 ag-2: inhibitors of NR2E3-RetCOR corepressor binding, primary screen, NR2E3 agonist project, biochemical, TR-FRET, GST-NR2E3, biotin-RetCOR; inhibition of corepressor binding, % at 4.78 µM; 0.12% of 320,000 active; Photoreceptor-specific nuclear receptor (Homo sapiens), Q9Y5X4; 1536-well;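 active means percent inhibition above the cutoff of mean plus 3 SD of all tested compounds, set per screening campaign, cut at about 20% in these data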;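 further: 0% = DMSO wells and 100% = biotin wells as full block of FRET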
#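 system = GST-tagged NR2E3 plus biotinylated RetCOR corepressor | input = 1.35 nM GST-NR2E3 | also added = 7 nM biotin-RetCOR | schedule = 5 h incubation at 4 °C | measured by = TR-FRET with europium anti-GST and streptavidin-D2, 340 nm excitation | read-out = percent loss of FRET ratio relative to control wells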
# T cell HTS: modulators of CD8 T cell-vesicle binding, primary screen, mouse 2C CD8+ T cells, flow cytometry; 2C CD8+ T cell-vesicle binding; hits give low values; response (vesicle binding), % at 7 µM; 0.068% of 330,000 active; AID 2052, 2009;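 active means response, share of CD8 T cells binding vesicles, and their 90th percentile fluorescence all below set limits, cut at about 80% in these data, passing the limit was not always enough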;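 further: values below 100% mean blocked vesicle binding to the CD8+ T cells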
#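 Assay system – 2C mouse CD8+ T cells · Also added – QL9-loaded Drosophila micro-vesicles · Timing – Cell–vesicle co-incubation 1.5 h at 37 °C, staining 20 min on ice · Signal – flow cytometry of vesicle-bound cells · Measure – percent CD8+ FL2 mean versus row control · Controls – Peptide-free naked vesicles (low) and QL9 vesicles with 0.7% DMSO vehicle (high)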
# FXN GAA850 act: FXN promoter activators, primary screen, cell-based, luciferase luminescence, HEK293 lucGAA850; HEK293 lucGAA850 FXN promoter luciferase reporter, 24 h; percent of 10 µM SAHA response; activation, % at 6 µM; 0.56% of 360,000 active; AID 540364, 2011;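 active means activation above the average of all compounds screened plus 3 SD, cutoff fixed separately per campaign, cut at about 7.5% in these data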;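 further: 0% = DMSO wells and 100% = 10 µM SAHA wells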
# Myeloid diff: inducers of myeloid progenitor differentiation, confirmation, cell-based, GFP/Mac1 flow cytometry, cherry pick 01; shares compounds with Myeloid diff MLP; ER-HoxA9 myeloid progenitors, GFP/Mac1 double-positive flow; calls only; 2% of 2,300 active;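 active means share of green or green-and-red cells above 9 and 9% in run 1 or 4 and 3% in run 2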
# GFP autofluor: counter-screen for myeloid differentiation promoters: compound fluorescence; shares compounds with Myeloid diff MLP; ER-HoxA9 myeloid progenitors, no estrogen, GFP autofluorescence flow cytometry; vehicle wells 0%, positive control 100%; 7.4% of 2,300 active; fluorescence response, % (no concentration beside the values); AID 651707;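 active means over 5% cells positive for green fluorescent reporter, or over 2% positive for both it and APC stain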;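 further: range taken on the double positive population between DMSO and positive control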
# * marks the source's active call; other numbers are inactive results; i = inactive; ? = inconclusive; nt = not tested or not shown; + = active, no number. This is a sample that favours compounds with a hit; in the whole collection about 2% have one here.
SMILES,Myeloid diff MLP,NR2E3 ag-1,NR2E3 ag-2,T cell HTS,FXN GAA850 act,Myeloid diff,GFP autofluor
Cc1sc(NC(=O)CSc2n[nH]c(N)n2)c(C#N)c1C,+,12,nt,nt,2,i,16*
COc1ccc([C@H]2CC(=O)C=C(/C=C/c3ccccc3)C2)cc1OC,i,-9,2,251,3,nt,nt
CN1/C(=C/C=C(C#N)C#N)C(C)(C)c2ccccc21,i,17,2,244,-2,nt,nt
O=C(NCCc1ccccc1)C(=O)NCC1CCCN1S(=O)(=O)c1ccccc1 (configuration not stated),+,1,1,472,-4,i,0
CSc1ncnc2ncn(C)c12,i,-5,nt,nt,1,nt,nt
CCc1ccc([C@@H]2CC(=O)[C@@H]3CN(S(=O)(=O)c4ccccc4C)[C@H](c4ccc(Cl)cc4)C[C@@H]3N2S(=O)(=O)c2ccc(C)cc2)cc1,?,-4,nt,nt,nt,nt,nt
Cc1ccc2nc(SCC(=O)Nc3cccc(S(=O)(=O)NC4=NCCCCC4)c3)[nH]c2c1,i,-27,-3,220,-2,i,96*
CCc1ccc(/C=C/c2c[nH]c3ccccc23)[n+](CC)c1,+,-30,-6,207,0,i,7.0*
O=C(NCCc1cccs1)Nc1nnc([C@H]2C[C@H](O)[C@@H](CO)O2)s1,i,-28,nt,nt,1,nt,nt
O=C(CN1CCCCCC1)Nc1ccccc1F,+,-18,6,105,2,i,0
Cc1ccc(OCCOc2ccc(Cl)cc2Cl)c([N+](=O)[O-])n1,i,-63,4,240,5,nt,nt
COc1cccc(CNC(=O)c2ccc(CS(=O)Cc3ccccc3Cl)o2)c1 (configuration not stated),i,2,nt,nt,-3,nt,nt
Cn1nc(C(F)(F)F)c(/C=N/OC(=O)c2ccccc2)c1Sc1ccc(Cl)cc1,i,-5,1,253,0,nt,nt
CN(CC(=O)Nc1ccc(Cl)c(C(F)(F)F)c1)C(=O)C1CC(=O)N(C2CCCC2)C1 (configuration not stated),i,-9,3,311,0,nt,nt
Cc1cc(C(=O)N/N=C/c2ccccn2)n[nH]1,i,-38,4,224,2,nt,nt
Cc1ccc(-c2cc(C(=O)NCC3CCCO3)no2)cc1 (configuration not stated),i,-98,3,552,5,nt,nt
COc1cc(-c2nnc(SCC(=O)Nc3cc(C)on3)n2C)cc(OC)c1O,i,-9,1,389,1,nt,nt
O=C(NC1CCCCC1)C(c1ccco1)N(Cc1ccco1)C(=O)c1ccco1 (configuration not stated),i,9,-1,430,1,i,0
Cc1nn(-c2ccccc2)c2sc(C(=O)NNC(=O)COc3ccccc3)cc12,+,-19,0,580,-3,i,0
O=C1CSc2cc(Cl)ccc2N1,i,-6,nt,nt,2,nt,nt
CSc1nc(SCC(N)=O)c2c3c(sc2n1)CN(C)CC3,i,-22,3,215,-1,nt,nt
Nc1nc(-c2ccccc2)c(-c2ccccc2)n1N,i,4,-1,375,3,nt,nt
Cc1cc(N2CCOCC2)nc2ccc(NC(=O)CCC(=O)N3CCC(C)CC3)cc12,i,-24,3,764,1,nt,nt
COc1ccccc1C(=O)Nc1nc2ccc(S(C)(=O)=O)cc2s1,i,-49,0,188,0,nt,nt
Cc1cccc(-n2c(CNC(=O)COc3ccccc3)nnc2SCC(=O)Nc2nccs2)c1,i,0,-2,237,1,i,5.4*
SMILES,Myeloid diff MLP,NR2E3 ag-1,NR2E3 ag-2,T cell HTS,FXN GAA850 act,Myeloid diff,GFP autofluor
CCOCCC(=O)Nc1ccc2c(c1)c(=O)n(C)n2CC=C(C)C,i,-28,nt,nt,-5,nt,nt
Cc1ccc2c(c1)-c1c(cnn1CC(=O)Nc1ccccc1N1CCN(C)CC1)CO2,i,-18,1,183,1,i,0
CCCc1cc(=O)[nH]c(SCC(=O)Nc2cccc3ccccc23)n1,nt,-1,0,380,0,nt,nt
COc1ccc(C(CNc2ncnc3sccc23)N(C)C)cc1OC (configuration not stated),i,-25,-1,286,0,nt,nt
COc1ccc(NC(=O)c2cccnc2)c(OC)c1,+,6,-2,276,1,i,0
CCCCc1c(-c2cccc(OC)c2)ncn1CCc1ccccc1OC,+,30,nt,nt,nt,i,0
COc1ccc(/C=C\C(=O)c2c(O)ccc3c(C)cc(=O)oc23)cc1OC,i,-40,2,376,-1,i,0
Cc1ccc(-n2nc3ccc(N)cc3n2)c(C)c1,i,-19,3,250,-9,nt,nt
COC(=O)c1ccc2nc(-c3ccc(C#N)cc3)c(Cc3cccc(F)c3)n2c1,i,-42,nt,nt,nt,nt,nt
COc1ccccc1-c1ccc2c(c1)C(C)(Cc1cc(Cl)ccc1C(F)(F)F)C(=O)N2 (configuration not stated),i,17,nt,nt,-1,nt,nt
COc1cccc2sc(Nc3nnc(-c4ccccc4Cl)o3)nc12,?,18,5,449,-4,nt,nt
S=C(NC1CC1)NC1CCCc2ccccc21 (configuration not stated),i,23,-2,307,0,i,0
CCCCCN(C(=O)NC(=O)Nn1cnnc1)S(C)(=O)=O,+,24,2,592,1,i,0
COc1cc(OC)cc(C2=Cc3ccccc3C(CC(=O)c3ccco3)N2c2ccc(-c3cncnc3)cc2)c1 (configuration not stated),i,-13,nt,nt,nt,nt,nt
C=CCNC(=O)C1CCCN(S(C)(=O)=O)C1 (configuration not stated),i,-3,8,336,2,i,0
Fc1cccc(Cl)c1/C=C/c1cnc2ccccc2n1,i,-128,0,268,3,nt,nt
